Structures are written as SMILES. Converted amounts (≈) assume the structure as drawn. The source made the active and inactive calls. The rule behind the calls is not given here. Some results are limits rather than exact numbers.

Assay [1] has as its system Plasmodium falciparum. In words: Antiplasmodial activity against Plasmodium falciparum D6 clone after 48 hrs. Format: functional, organism-based. The conditions noted are these: D6, 48 h.
A short description of assay [2]: Inhibition of respiration in bovine heart submitochondrial particles assessed as NADH oxidation. Format: functional, Bos taurus.
For assay [3], the system named is Plasmodium falciparum. Briefly: Antiplasmodial activity against Plasmodium falciparum W2 after 48 hrs. Format: functional, organism-based. The conditions noted are these: W2, 48 h.
The subject of another assay is L929. Briefly: Cytotoxicity against mouse L929 cells after 5 days by MTT assay. The assay is classed as cell-based. The conditions noted are these: L929, 120 h. The essentials: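 L929 mouse fibroblasts were exposed to serial compound dilutions, and metabolic activity was read by MTT after 5 days.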
For orientation: Formazan colour is commonly taken as a measure of viable cells.

Assay [4] concerns Plasmodium berghei. Briefly: Antimalarial activity against Plasmodium berghei infected in mice (Mus musculus).
Assay [5] concerns Plasmodium berghei. In words: Antimalarial activity against Plasmodium berghei infected in mice (Mus musculus) at 100 mg/kg. Format: functional.

Turning to `CC(C)=CCC/C(C)=C/CC/C(C)=C/Cc1c(O)c(C)[n+]([O-])c2ccccc12` [AURACHIN B], the 50% inhibitory concentration (IC50) – broadly, the point on the concentration scale where inhibition reaches its midpoint – in the assay on Plasmodium falciparum [1] amounted to 78 ng/mL (≈ 0.206 µM); in assay [2], 0.014 µg/mL (≈ 0.0369 µM); in the assay with Plasmodium falciparum [3], 0.036 µg/mL (≈ 0.0949 µM); in the assay with L929, 3.2 µg/mL (≈ 8.43 µM).

Regarding `CC(C)=CCC/C(C)=C/CC/C(C)=C/Cc1c(C)[nH]c2ccccc2c1=O` [AURACHIN D], the IC50 was found to be 250 ng/mL (≈ 0.688 µM) in the assay with Plasmodium falciparum [1], 0.018 µg/mL (≈ 0.0495 µM) in assay [2], 0.37 µg/mL (≈ 1.02 µM) in the assay on Plasmodium falciparum [3] and 1.3 µg/mL (≈ 3.58 µM) in the assay with L929.

For the compound `CC(C)=CCC/C(C)=C/CCC(C)(O)C1Cc2c(c(C)[n+]([O-])c3ccccc23)O1` (stereo not drawn) [AURACHIN A], the concentration for half-maximal inhibition (IC50) in the assay with Plasmodium falciparum [1] was greater than 12000 ng/mL; in assay [2], 0.028 µg/mL (≈ 0.0708 µM); in the assay on Plasmodium falciparum [3], greater than 12 µg/mL; in the assay on L929, 1.4 µg/mL (≈ 3.54 µM).

Regarding `CC(C)=CCC/C(C)=C/CC/C(C)=C/Cc1c(C)n(O)c2ccccc2c1=O` [AURACHIN C], the 50% inhibitory concentration (IC50) came out at 0.9 ng/mL (≈ 0.00237 µM) with Plasmodium falciparum [1], 0.016 µg/mL (≈ 0.0422 µM) in assay [2], 0.026 µg/mL (≈ 0.0685 µM) in the assay on Plasmodium falciparum [3] and 1.8 µg/mL (≈ 4.74 µM) with L929.

Take `CCN(CC)CCCC(C)Nc1ccnc2cc(Cl)ccc12` (stereo not drawn) [CHLOROQUINE]: the IC50 was greater than 8.1 µg/mL in assay [2] and 14 µg/mL (≈ 43.8 µM) in the assay on L929. This compound came in with an ED90 in the assay on Plasmodium berghei [4] of 2.8 mg/kg.

As to `C[C@@H]1CC[C@H]2[C@@H](C)C(=O)O[C@@H]3O[C@@]4(C)CC[C@@H]1[C@]32OO4` [ARTEMISININ], the IC50 is 1.1 ng/mL (≈ 0.0039 µM) in the assay with Plasmodium falciparum [1], greater than 8.1 µg/mL in assay [2], 0.00043 µg/mL (≈ 0.00152 µM) in the assay with Plasmodium falciparum [3] and greater than 40 µg/mL in the assay with L929.

Take `CC(C)=CCC/C(C)=C/CC/C(C)=C/Cc1c(C)n2c(=O)[nH]c3cccc(c1=O)c32` [AURACHIN E]: the 50% inhibitory concentration (IC50) in the assay with Plasmodium falciparum [1] came to 0.4 ng/mL (≈ 0.000989 µM); in assay [2] it was 1.1 µg/mL (≈ 2.72 µM); in the assay on Plasmodium falciparum [3], 0.013 µg/mL (≈ 0.0321 µM); in the assay on L929 it was 25 µg/mL (≈ 61.8 µM). The outcome in the assay on Plasmodium berghei [5] was inactive.

The values above are taken from ChEMBL document CHEMBL1154144, “Semisynthesis and antiplasmodial activity of the quinoline alkaloid aurachin E” (J Nat Prod, 2008).
